Laboratory results taken from ChEMBL document CHEMBL5512639, “Insights from structure-activity relationships and the binding mode of peptidic α-ketoamide inhibitors of the malaria drug target subtilisin-like SUB1” (Eur J Med Chem, 2024).
Activity calls are given as the source filed them. The calls are words filed in the database; no cut-off is given here. Numbered stars: 1 amine (or outer) side, 2 acyl side, 3 side chain; on linkers, the order of the positions; unused ones are H or OH. Square brackets hold non-standard residues; d marks the D form. Peptide text beside a SMILES is read from it. * marks the point of attachment. Ala(1H-tetrazol-5-yl) = N[C@@H](Cc1nnn[nH]1)C(=O)O; Asp(3,3-Me2) = CC(C)(C(=O)O)[C@H](N)C(=O)O; X3 = NC(=O)CC[C@H](N[*:1])C(=O)C(=O)[*:2]; Gly(cPent) = N[C@H](C(=O)O)C1CCCC1; X1 = C[C@H](N[*:1])C(=O)C(=O)[*:2]; Pentanoyl(4-Me) = CC(C)CCC(=O)*; Cha = N[C@@H](CC1CCCCC1)C(=O)O; Chg = N[C@H](C(=O)O)C1CCCCC1; OAll = C=CCO*

What was measured:
[1] = Inhibition of full length recombinant Plasmodium vivax SUB1 expressed in Drosophila S2 cells using Dabsyl-KLVGADDV-SLA-EDANS as substrate measured every 2 mins for 1 hr by FRET assay
[2] = biological target: T1, Subtilisin-like protease 1 (Plasmodium falciparum, UniProt O61142); experiment: Inhibition of full length recombinant Plasmodium falciparum SUB1 using Dabsyl-KLVSADNIDIS-EDANS as substrate measured every 2 mins for 1 hr by FRET assay
T1 sequence (O61142 whole entry): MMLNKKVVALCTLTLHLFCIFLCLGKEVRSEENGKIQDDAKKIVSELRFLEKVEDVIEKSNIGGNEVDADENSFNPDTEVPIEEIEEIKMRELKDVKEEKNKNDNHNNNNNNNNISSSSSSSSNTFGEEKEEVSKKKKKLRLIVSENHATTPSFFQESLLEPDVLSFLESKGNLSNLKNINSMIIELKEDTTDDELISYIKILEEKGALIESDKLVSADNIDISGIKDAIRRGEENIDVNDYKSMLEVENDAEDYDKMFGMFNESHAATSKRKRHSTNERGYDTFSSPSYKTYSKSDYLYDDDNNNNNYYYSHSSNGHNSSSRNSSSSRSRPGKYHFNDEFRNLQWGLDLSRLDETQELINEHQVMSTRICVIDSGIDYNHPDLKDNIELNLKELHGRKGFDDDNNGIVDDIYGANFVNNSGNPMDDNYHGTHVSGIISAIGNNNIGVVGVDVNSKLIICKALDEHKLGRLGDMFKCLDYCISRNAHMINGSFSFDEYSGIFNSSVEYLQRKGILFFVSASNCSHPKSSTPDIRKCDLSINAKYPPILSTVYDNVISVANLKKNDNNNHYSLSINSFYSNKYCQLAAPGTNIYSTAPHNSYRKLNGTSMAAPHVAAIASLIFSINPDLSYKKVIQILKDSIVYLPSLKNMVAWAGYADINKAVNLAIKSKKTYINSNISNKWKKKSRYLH

Plasmodium falciparum [3] = experiment: Antiparasitic activity against Plasmodium falciparum infected in human Erythrocyte assessed as inhibition of merozoite egress from human Erythrocyte at 100 uM measured for 8 hrs by flow cytometry analysis relative to control; assay type: functional
In short: (§1)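 P. falciparum cultured in human RBCs, RPMI 1640 with 25 mM HEPES, 2.5% Albumax II, 100 μM hypoxanthine, 37 °C, 5% O2/5% CO2. Sorbitol-synchronized, plasmion-enriched late schizonts at 2% hematocrit, 1% parasitemia exposed to compound for 8 h. Fixed in glutaraldehyde, permeabilized, RNase-treated, stained with YOYO-1. Ring parasitemia by flow cytometry (100,000 events) vs DMSO. Triplicate; IC50 from 16 concentrations, 180 to 0.8 μM.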

[4] = Selectivity ratio of IC50 for inhibition of full length recombinant Plasmodium vivax SUB1 expressed in Drosophila S2 cells using Dabsyl-KLVGADDV-SLA-EDANS as substrate to IC50 for inhibition of full length recombinant Plasmodium falciparum SUB1 using Dabsyl-KLVSADNIDIS-EDANS as substrate
[5] = tested on: Subtilisin-like protease 1 (Plasmodium vivax); experiment: Binding affinity to Plasmodium vivax SUB1 catalytic domain assessed as thermal stabilization by measuring change in melting temperature by differential scanning fluorimetry
Plasmodium falciparum [6] = experiment: Antiparasitic activity against Plasmodium falciparum infected in human Erythrocyte assessed as inhibition of merozoite egress from human Erythrocyte at 25 uM measured for 8 hrs by flow cytometry analysis relative to control; assay type: functional; in short: as §1
[7] = Metabolic stability in human serum measured after 24 hrs by LC-MS analysis; assay type: ADME, cell-free; details: read-out: Stability
In short: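 Pooled human serum prewarmed 20 min at 37 °C; peptide added to 0.6 mM final. Aliquots taken over 0-24 h and proteins precipitated with MeCN/H2O/formic acid. Supernatant lyophilized and analysed by LC-SWATH-MS. Intact peak area expressed as % of the 0 h value. Two independent experiments in duplicate, mean ± SEM.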

[8] = tested on: Subtilisin-like protease 1 (Plasmodium vivax); experiment: Binding affinity to Plasmodium vivax SUB1 using Dabsyl-KLVGADDV-SLA-EDANS as substrate using catalytic domain assessed as dissociation constant (Koff) by jump dilution assay
[9] = tested on: Subtilisin-like protease 1 (Plasmodium vivax); experiment: Binding affinity to Plasmodium vivax SUB1 using Dabsyl-KLVGADDV-SLA-EDANS as substrate using catalytic domain assessed as bound half life by jump dilution assay
[10] = biological target: T1, Subtilisin-like protease 1; experiment: Inhibition of Plasmodium falciparum SUB1 assessed as inhibition constant
Plasmodium falciparum [11] = experiment: Antiparasitic activity against Plasmodium falciparum infected in human Erythrocyte assessed as inhibition of merozoite egress from human Erythrocyte measured for 8 hrs by flow cytometry analysis; assay type: functional, organism-based; in short: as §1
Sus scrofa [12] = organism: Sus scrofa; experiment: Inhibition of porcine Pancreas elastase using Nalpha-succinyl-Ala-Ala-Ala-p-nitroanilide preincubated with compound for 15 mins followed by substrate addition and measured after 1 hr relative to control; details: time 75.0 min
In short: (§2)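 Enzyme in 100 mM Tris-HCl pH 8.0, 20 mM CaCl2: trypsin 5 μg/mL, chymotrypsin 0.5 μg/mL or elastase 5 μg/mL. Mixed with compound (2 μL of 10 mM stock into 98 μL) and preincubated 15 min. p-Nitroanilide substrate then added to 1 mM final. Absorbance at 405 nm followed for 1 h; DMSO and 2 mM PMSF as controls; triplicate.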

[13] = Inhibition of porcine Pancreas elastase using Nalpha-succinyl-Ala-Ala-Ala-p-nitroanilide preincubated with compound for 15 mins followed by substrate addition and measured after 1 hr; design: species or system Sus scrofa; in short: as §2
[14] = Inhibition of elastase (unknown origin); design: species or system Homo sapiens
Sus scrofa [15] = organism: Sus scrofa; experiment: Inhibition of porcine Pancreas trypsin using Nalpha-benzoyl-L-arginine-p-nitroanilide hydrochloride preincubated with compound for 15 mins followed by substrate addition and measured after 1 hr; details: time 75.0 min; in short: as §2
[16] = Selectivity ratio, ratio of IC50 for porcine Pancreas elastase to IC50 for Plasmodium falciparum SUB1
[17] = Selectivity ratio, ratio of IC50 for porcine Pancreas elastase to IC50 for Plasmodium vivax SUB1
Bos taurus = organism: Bos taurus; experiment: Inhibition of bovine Pancreas chymotrypsin using Nalpha-succinyl-Ala-Ala-Pro-phe-p-nitroanilide preincubated with compound for 15 mins followed by substrate addition and measured after 1 hr; details: time 75.0 min; in short: as §2

Row | Structure (SMILES) | IC50 [1] [nM] | IC50 [2] [nM] | inhibition at 100 µM (Plasmodium falciparum [3]) [%] | Ratio IC50 [4] | also measured
1 | C=CCOC(=O)CC[C@H](NC(=O)[C@H](Cc1nnn[nH]1)NC(=O)C(=O)[C@H](C)NC(=O)[C@H](C)NC(=O)[C@@H](NC(=O)[C@@H](NC(C)=O)[C@@H](C)CC)[C@@H](C)O)C(N)=O (Ac-ITA[X1][Ala(1H-tetrazol-5-yl)]E(OAll)-NH2) | 1240 | 24400 | 2 |  | 
2 | C=CCOC(=O)CC[C@H](NC(=O)[C@H](CC(=O)O)NC(=O)C(=O)[C@H](C)NC(=O)[C@H](C)NC(=O)[C@@H](NC(=O)[C@H](CC1CCCCC1)NC(C)=O)[C@@H](C)O)C(N)=O (Ac-[Cha]TA[X1]DE(OAll)-NH2) | 4080 | 34900 |  | 9 | ΔTm [5]: 6.8 °C; inhibition (Plasmodium falciparum [3]): inactive
3 | CC[C@H](C)[C@H](NC(=O)[C@H](CC(=O)O)NC(=O)C(=O)[C@H](C)NC(=O)[C@H](C)NC(=O)[C@@H](NC(=O)[C@@H](NC(C)=O)C1CCCC1)[C@@H](C)O)C(N)=O (Ac-[Gly(cPent)]TA[X1]DI-NH2) | 14 | 17 | 99.8 |  | inhibition at 25 µM (Plasmodium falciparum [6]): 25%
4 | C=CCOC(=O)CC[C@H](NC(=O)[C@H](CC(=O)O)NC(=O)C(=O)[C@H](C)NC(=O)[C@H](C)NC(=O)[C@@H](NC(=O)[C@@H](NC(C)=O)[C@@H](C)CC)[C@@H](C)O)C(N)=O (Ac-ITA[X1]DE(OAll)-NH2) | 180 | 1950 | 13 | 9 | remaining at 24 h [7]: ~95%; K [8]: 0.074 min⁻¹; T1/2 [9]: 10 min
5 | CC[C@H](C)[C@H](NC(=O)[C@H](CCCCN)NC(=O)CCC(C)C)C(=O)N[C@H](C(=O)N[C@@H](C)C(=O)N[C@@H](CCC(N)=O)C(=O)C(=O)N[C@@H](CC(=O)O)C(=O)N[C@@H](CC(=O)O)C(=O)N[C@@H](CCC(N)=O)C(=O)N[C@@H](CCC(N)=O)C(N)=O)[C@@H](C)O ({Pentanoyl(4-Me)}-KITA[X3]DDQQ-NH2) |  |  |  |  | Ki [10]: 10000 nM
6 | C[C@@H](NC[C@@H](O)[C@H](Cc1ccccc1)NC(=O)c1ccc(C(=O)N2CCN(C)CC2)cc1)c1ccccc1 |  |  |  |  | IC50 (Plasmodium falciparum [11]): 1.1 nM
7 | C=CCOC(=O)CC[C@H](NC(=O)[C@H](CC(=O)O)NC(=O)C(=O)[C@H](C)NC(=O)[C@H](C)NC(=O)[C@@H](NC(=O)[C@@H](NC(C)=O)C1CCCC1)C1CCCC1)C(N)=O (Ac-[Gly(cPent)][Gly(cPent)]A[X1]DE(OAll)-NH2) | 80 | 100 | 46 | 1.25 | inhibition at 25 µM (Plasmodium falciparum [6]): 6%
8 | C=CCOC(=O)CC[C@H](NC(=O)[C@H](CC(=O)O)NC(=O)C(=O)[C@H](C)NC(=O)[C@H](C)NC(=O)[C@@H](NC(=O)[C@@H](NC(C)=O)C1CCCCC1)[C@@H](C)O)C(N)=O (Ac-[Chg]TA[X1]DE(OAll)-NH2) | 200 | 1950 | 13 | 9 | 
9 | CC(=O)N[C@H](C(=O)N[C@H](C(=O)N[C@@H](C)C(=O)N[C@@H](C)C(=O)C(=O)N[C@@H](CC(=O)O)C(N)=O)[C@@H](C)O)C1CCCC1 (Ac-[Gly(cPent)]TA[X1]D-NH2) | 100 | 550 | 32 |  | K [8]: 0.034 min⁻¹; T1/2 [9]: 20 min
10 | C=CCOC(=O)CC[C@H](NC(=O)[C@@H](NC(=O)C(=O)[C@H](C)NC(=O)[C@H](C)NC(=O)[C@@H](NC(=O)[C@@H](NC(C)=O)C1CCCC1)[C@@H](C)O)C(C)(C)C(=O)O)C(N)=O (Ac-[Gly(cPent)]TA[X1][Asp(3,3-Me2)]E(OAll)-NH2) | 180 | 1030 | 3 |  | 
11 | CC(=O)N[C@H](C(=O)N[C@H](C(=O)N[C@@H](C)C(=O)N[C@@H](C)C(=O)C(=O)N[C@@H](CC(=O)O)C(=O)N[C@@H](CCC(=O)O)C(N)=O)[C@@H](C)O)C1CCCC1 (Ac-[Gly(cPent)]TA[X1]DE-NH2) | 30 | 88 |  |  | inhibition (Plasmodium falciparum [3]): inactive
12 | C=CCOC(=O)CC[C@H](NC(=O)[C@H](CC(=O)O)NC(=O)C(=O)[C@H](C)NC(=O)[C@H](C)NC(=O)[C@H](Cc1ccc(O)cc1)NC(=O)[C@@H](NC(C)=O)C1CCCC1)C(N)=O (Ac-[Gly(cPent)]YA[X1]DE(OAll)-NH2) | 25 | 150 | 44 |  | 
13 | C=CCOC(=O)CC[C@H](NC(=O)[C@H](CC(=O)O)NC(=O)C(=O)[C@H](C)NC(=O)[C@H](C)NC(=O)[C@@H](NC(=O)[C@@H](NC(C)=O)C1CCCC1)[C@@H](C)O)C(N)=O | 50 | 570 | 37 | 9 | inhibition (Sus scrofa [12]): Active; IC50 [13]: 36000 nM; IC50 [14]: 820 nM; inhibition (Sus scrofa [15]): inactive; Ratio IC50 [16]: 63; remaining at 24 h [7]: ~95%; ΔTm [5]: 14.3 °C; K [8]: 0.023 min⁻¹; T1/2 [9]: 30 min; Ratio IC50 [17]: 720; inhibition (Bos taurus): inactive
14 | C=CCOC(=O)CC[C@H](NC(=O)[C@H](CO)NC(=O)C(=O)[C@H](C)NC(=O)[C@H](C)NC(=O)[C@@H](NC(=O)[C@@H](NC(C)=O)C1CCCC1)[C@@H](C)O)C(N)=O (Ac-[Gly(cPent)]TA[X1]SE(OAll)-NH2) | 10900 | 32200 | 11 |  | 
15 | C=CCOC(=O)CC[C@H](NC(=O)[C@H](CC(N)=O)NC(=O)C(=O)[C@H](C)NC(=O)[C@H](C)NC(=O)[C@@H](NC(=O)[C@@H](NC(C)=O)[C@@H](C)CC)[C@@H](C)O)C(N)=O (Ac-ITA[X1]NE(OAll)-NH2) | 5230 |  | 31 |  | 
